# Assays:
# [1] = folding enthalpy; higher = less favourable; fluorescence melt of hairpins on a sequencing array, two-state fit; conditions: sodium 0.088 M
# Procedure, shortened: (§1)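 Cy3 signals were normalised both to pre-quench Cy3 and to control constructs. They came from library hairpins carrying annealed Cy3 and quencher oligos on a sequenced MiSeq flow cell, imaged in 50 mM Na-HEPES pH 8.0, 25 mM NaCl, in 2.5 °C steps up to 60 °C. Bootstrapped two-state fits gave melting temperature and folding enthalpy, and four replicates were combined by inverse variance. Fitted temperatures were then raised by 9.35 °C to match UV melts.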
# [2] = melting temperature; fluorescence melt of hairpins on a sequencing array, two-state fit, raised by 9.35 °C to match UV melts; conditions: sodium 0.088 M
# Procedure, shortened: as §1
Sequence,folding enthalpy [1] [kcal/mol],Tm [2] [°C]
GGGCGCGAAAGCGTGCCC ((((((....)))..))),-19.1,64.2
GGGCGGCGAAAGCCCCC (((.(((....)))))),-17.3,65.6
GGGCGTCGAAAGACCCCC (((.(((....))).))),-16.6,59
GGGCGTTCGAAAGAACCC (((..(((....)))))),-19.9,50.3
GGGCTACGAAAGTATCCC (((.(((....))).))),-29.9,48.4
GGGCTCCGAAAGGATCCC (((.(((....))).))),-44.4,53.5
GGGCTCGAAAGAGGACCC ((((((....)))..))),-20.9,49.5
GGGCTCGAAAGAGTGCCC ((((((....)))..))),-34.1,51.3
GGGCTCGGAAACGAGTCC ((.((((....)))).)),-41,65.2
GGGCTCGGAAACGGGCCC ((((.((....)).)))),-43.6,66.9
GGGCTGCGAAAGCAACCC (((.(((....))).))),-38.9,60.2
GGGCTGGGAAACCAGCTC (.(((((....))))).),-26.6,58.7
GGGCTGTCGAAAGACCCC (((..(((....)))))),-18.4,44.1
GGGCTTCGAAAGAACCCC (((.(((....))).))),-20.5,47.6
GGGCTTGGAAACGAGCTC (.(((.(....).))).),-29.7,42
GGGGAAACGAAAGTTCCC (((..(((....)))))),-22.1,52
GGGGAAGGAAACTTCCCC (((((((....))))))),-30.4,65
GGGGAAGGAAACTTCTCC ((.((((....)))).)),-35.5,45.4
GGGGACGAAAGTCACCC ((((((....))).))),-17.6,65.7
GGGGACGAAAGTCGACCC ((((((....)))..))),-18.3,48.9
GGGGACGGAAACGTCCTC (.(((((....))))).),-13.7,58.7
GGGGAGAAATCCCC (((((....))))),-26.6,53.5
GGGGAGACGAAAGTCCCC (((..(((....)))))),-29.6,58.1

Sequence,folding enthalpy [1] [kcal/mol],Tm [2] [°C]
GGGGAGGGAAACCTCTCC ((.((((....)))).)),-34.1,51.8
GGGGAGGGAAACTTCCCC (((((.(....).))))),-33,50.9
GGGGAGTCGAAAGACCCC (((..(((....)))))),-29.2,54.7
GGGGCAACGAAAGTTCCC (((..(((....)))))),-25.5,47.4
GGGGCAGGAAACTGTCCC (((.(((....))).))),-39.4,61.3
GGGGCCGAAAGGCAACCC ((((((....)))..))),-15,57.3
GGGGCCGAAAGGCAGCCC ((((((....)))..))),-14.6,54
GGGGCCTCGAAAGAGCCC (((..(((....)))))),-23.8,56.8
GGGGCTGGAAACAGTCCC (((.(((....))).))),-50.6,59.1
GGGGGAGGAAACTCCCTC (.(((((....))))).),-19.3,54.6
GGGGGAGGAAACTCCTCC ((.((((....)))).)),-22,53.4
GGGGGTACGAAAGTACCC (((..(((....)))))),-8.56,63.4
GGGGGTCGAAAGACACCC (((.(((....))).))),-35.5,67.4
GGGGGTGGAAACGCCCTC (.(((.(....).))).),-28,59.5
GGGGGTGGAAACGCCTCC ((.((.(....).)).)),-23.7,49.7
GGGGGTGGAAACGTCCCC ((((..(....)..)))),-26.2,48.7
GGGGTAGGAAACTATCCC (((.(((....))).))),-38.4,48.9
GGGGTAGGAAACTGCCTC (.((.((....)).)).),-25.1,38
GGGGTCCGAAAGGATCCC (((.(((....))).))),-36,67.9
GGGGTCGAAAGACATCCC ((((((....)))..))),-17.1,46.5
GGGGTCGAAAGACCTCCC ((((((....)))..))),-11.7,51.4
GGGGTCGAAAGACTGCCC ((((((....)))..))),-16.2,41.5
GGGGTGCCGAAAGGCCCC (((..(((....)))))),-14.6,65

Sequence,folding enthalpy [1] [kcal/mol],Tm [2] [°C]
GGGGTGGCGAAAGCCCCC (((..(((....)))))),-14.2,62.9
GGGGTTGAAAAACCCC ((((((....)))))),-34.5,66.7
GGGGTTGGAAACAACCTC (.(((((....))))).),-31.5,52.5
GGGTAAACGAAAGTTCCC (((..(((....)))))),-20.7,39.8
GGGTAACGAAAGTTTCCC (((.(((....))).))),-43,50.3
GGGTAAGAAATTACCC ((((((....)))))),-27.4,50.9
GGGTAATCGAAAGATCCC (((..(((....)))))),-25,35.9
GGGTACCGAAAGGTGCCC (((.(((....))).))),-29.2,68.7
GGGTACGAAAGTAAGCCC ((((((....)))..))),-20.7,40.7
GGGTAGCGAAAGCTGCCC (((.(((....))).))),-33.5,69.2
GGGTAGGCGAAAGCCCCC (((..(((....)))))),-16.9,53
GGGTAGGGAAACCTACTC (.(((((....))))).),-18.7,44.6
GGGTAGGGAAACCTGCTC (.(.(((....))).).),-14.8,36.5
GGGTAGGGAAACCTGTCC ((..(((....)))..)),-17.2,32.3
GGGTAGGGAAACTTGCCC (((.(.(....).).))),-20.4,35.6
GGGTATCGAAAGATCCC (((.(((....)))))),-30.6,49.7
GGGTATGGAAACGTACTC (.(((.(....).))).),-13.4,30.7
GGGTCAACGAAAGTTCCC (((..(((....)))))),-18.8,34.7
GGGTCAGCGAAAGCTCCC (((..(((....)))))),-17.7,42.7
GGGTCCACGAAAGTGCCC (((..(((....)))))),-17.9,40.8
GGGTCCGAAAGGAGCCC ((((((....))).))),-15.6,68.5
GGGTCCGAAAGGAGTCCC ((((((....)))..))),-19.6,46.5
GGGTCCTCGAAAGAGCCC (((..(((....)))))),-15.3,40

Sequence,folding enthalpy [1] [kcal/mol],Tm [2] [°C]
GGGTCGGGAAACCGGCTC (.(.(((....))).).),-21.1,47.9
GGGTCGGGAAACCGGTCC ((..(((....)))..)),-28.5,47.2
GGGTCTCGAAAGAGCCCC (((.(((....))).))),-37.9,57.4
GGGTCTGGAAACAGACTC (.(((((....))))).),-21.9,52
GGGTCTGGAAACGGACCC (((((.(....).))))),-51.6,59.3
GGGTGACGAAAGTCTCCC (((.(((....))).))),-36.2,60.3
GGGTGAGCGAAAGCTCCC (((..(((....)))))),-12.6,49.1
GGGTGCCGAAAGGCCCC (((.(((....)))))),-21.8,67.2
GGGTGCCGAAAGGCCCCC (((.(((....))).))),-15.6,66.8
GGGTGCGAAAGCACTCCC ((((((....)))..))),-10.4,53.5
GGGTGCGAAAGCATGCCC ((((((....)))..))),-15.7,49.6
GGGTGCGGAAACACACCC (((((.(....).))))),-37.6,54.8
GGGTGCGGAAACGCACTC (.(((((....))))).),-12,59.4
GGGTGCGGAAACGCGTCC ((..(((....)))..)),-19.7,50.9
GGGTGGGCGAAAGCCCCC (((..(((....)))))),-12,54.5
GGGTGGGGAAACCCATCC ((.((((....)))).)),-34.7,54.2
GGGTGTCCGAAAGGACCC (((..(((....)))))),-14,55
GGGTGTGGAAACACGCCC (((.(((....))).))),-39.6,62.5
GGGTGTGGAAACGCACCC (((((.(....).))))),-45.2,60
GGGTTAGGAAACTAATCC ((.((((....)))).)),-35.1,42.7
GGGTTCCCGAAAGGGCCC (((..(((....)))))),-18.6,47.7
GGGTTCCGAAAGGACCCC (((.(((....))).))),-39.5,58.1
